“Also recorded” adds a separate entry of the source.
Tests used:
syngeneic mouse models = conditions: multiple syngeneic mouse models; cited from earlier work
plasma arginine = test: Pharmacodynamics: plasma arginine concentration by LC-MS/MS; format: in vivo, human; conditions: monotherapy / INCB001158 overall
T-cell = conditions: in vitro; cited from earlier work
[1] = INCB001158 plasma pharmacokinetics; format: in vivo, human; conditions: for Cmax: Cmax (mean±SD); for half-life: t1/2 (mean±SD)
[2] = tested on: patients with advanced or metastatic solid tumours; test: Safety: treatment-emergent adverse events; format: in vivo, human
Summary of the method: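 Safety covered monotherapy Parts 1a/2, with oral tablet or capsule dosing twice daily on days 1–28 of 28-day cycles. TEAEs were graded by CTCAE v4.03, which counts malignant progression as an AE. Laboratory values, vital signs and physical examinations were also monitored. The safety population was all patients receiving ≥1 dose. DLTs were defined as grade 3–4 toxicities, urea cycle inhibition, or AUC0–12h >100 µg.h/mL.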

[3] = human, plasma, oral, 50 mg, Part 1a C1D1 single dose 50 mg (n=8)
[4] = human, plasma, oral, 75 mg, Part 1a C1D1 single dose 75 mg (n=7)

C[C@H](N)C(=O)N1C[C@H](CCCB(O)O)[C@](N)(C(=O)O)C1 [INCB001158]
tumour growth (syngeneic mouse models): reduced tumour growth | plasma arginine change on treatment (plasma arginine): dose-dependently increased; also recorded: dose-dependent increase in plasma arginine | T-cell immunosuppression (T-cell): reversed T-cell immunosuppression in vitro | dose proportionality of plasma exposure (Cmax, AUC) ([1]; after multiple oral administrations, 50 mg to 150 mg two times per day): increased approximately dose proportionally | AUC(0-inf) ([1]; human, plasma, oral, 50 mg): 8860 ± 3810 ng·h/mL | Cmax [1, 3]: 795 ± 259 ng/mL | half-life [1, 3]: 5.5 ± 1.4 h | Cmax [1, 4]: 1350 ± 379 ng/mL | half-life [1, 4]: 5.3 ± 1 h | time to steady state ([1]; monotherapy, from predose PK samples): < 1 week | TEAEs leading to dose reduction ([2]; monotherapy): no TEAE led to dose reduction | recommended phase 2 dose (RP2D) ([2]; monotherapy): 100 mg two times per day | serious TEAE abdominal pain ([2]; monotherapy): 5.6% | serious TEAE back pain ([2]; monotherapy): 2.8% | serious TEAE cellulitis ([2]; monotherapy): 2.8% | serious TEAE malignant neoplasm progression ([2]; monotherapy): 4.7% | serious TEAE small-intestinal obstruction ([2]; monotherapy): 2.8% | ALT increased, any-grade TEAE ([2]; monotherapy 50 mg bid (n=8)): 0 n (%) | AST increased, any-grade TEAE ([2]; monotherapy 50 mg bid (n=8)): 1 (12.5) n (%) | Abdominal pain, any-grade TEAE ([2]; monotherapy 50 mg bid (n=8)): 2 (25.0) n (%) | Abdominal pain, grade ≥3 TEAE ([2]; monotherapy 50 mg bid (n=8)): 1 (12.5) n (%) | Anaemia, any-grade TEAE ([2]; monotherapy 50 mg bid (n=8)): 3 (37.5) n (%) | Anaemia, grade ≥3 TEAE ([2]; monotherapy 50 mg bid (n=8)): 1 (12.5) n (%) | Any TEAE ([2]; monotherapy 50 mg bid (n=8)): 7 (87.5) n (%) | Any grade ≥3 TEAE ([2]; monotherapy 50 mg bid (n=8)): 6 (75.0) n (%) | Any irTEAE ([2]; monotherapy 50 mg bid (n=8)): 0 n (%) | Colitis, irTEAE ([2]; monotherapy 50 mg bid (n=8)): 0 n (%) | Constipation, any-grade TEAE ([2]; monotherapy 50 mg bid (n=8)): 2 (25.0) n (%) | Decreased appetite, any-grade TEAE ([2]; monotherapy 50 mg bid (n=8)): 0 n (%) | Diarrhoea, any-grade TEAE ([2]; monotherapy 50 mg bid (n=8)): 0 n (%) | Fatigue, any-grade TEAE ([2]; monotherapy 50 mg bid (n=8)): 1 (12.5) n (%) | Fatigue, grade ≥3 TEAE ([2]; monotherapy 50 mg bid (n=8)): 0 n (%) | Hypoalbuminaemia, any-grade TEAE ([2]; monotherapy 50 mg bid (n=8)): 0 n (%) | Hyponatraemia, any-grade TEAE ([2]; monotherapy 50 mg bid (n=8)): 0 n (%) | Hyponatraemia, grade ≥3 TEAE ([2]; monotherapy 50 mg bid (n=8)): 0 n (%) | Malignant neoplasm progression, grade ≥3 TEAE ([2]; monotherapy 50 mg bid (n=8)): 0 n (%) | Nausea, any-grade TEAE ([2]; monotherapy 50 mg bid (n=8)): 2 (25.0) n (%) | Oedema peripheral, any-grade TEAE ([2]; monotherapy 50 mg bid (n=8)): 2 (25.0) n (%) | Vomiting, any-grade TEAE ([2]; monotherapy 50 mg bid (n=8)): 2 (25.0) n (%) | ALT increased, any-grade TEAE ([2]; monotherapy 75 mg bid (n=7)): 0 n (%) | AST increased, any-grade TEAE ([2]; monotherapy 75 mg bid (n=7)): 0 n (%) | Abdominal pain, any-grade TEAE ([2]; monotherapy 75 mg bid (n=7)): 0 n (%) | Abdominal pain, grade ≥3 TEAE ([2]; monotherapy 75 mg bid (n=7)): 0 n (%) | Anaemia, any-grade TEAE ([2]; monotherapy 75 mg bid (n=7)): 3 (42.9) n (%) | Anaemia, grade ≥3 TEAE ([2]; monotherapy 75 mg bid (n=7)): 1 (14.3) n (%) | Any TEAE ([2]; monotherapy 75 mg bid (n=7)): 7 (100.0) n (%) | Any grade ≥3 TEAE ([2]; monotherapy 75 mg bid (n=7)): 2 (28.6) n (%) | Any irTEAE ([2]; monotherapy 75 mg bid (n=7)): 0 n (%) | Colitis, irTEAE ([2]; monotherapy 75 mg bid (n=7)): 0 n (%) | Constipation, any-grade TEAE ([2]; monotherapy 75 mg bid (n=7)): 1 (14.3) n (%) | Decreased appetite, any-grade TEAE ([2]; monotherapy 75 mg bid (n=7)): 2 (28.6) n (%) | Diarrhoea, any-grade TEAE ([2]; monotherapy 75 mg bid (n=7)): 0 n (%) | Fatigue, any-grade TEAE ([2]; monotherapy 75 mg bid (n=7)): 3 (42.9) n (%) | Fatigue, grade ≥3 TEAE ([2]; monotherapy 75 mg bid (n=7)): 0 n (%) | Hypoalbuminaemia, any-grade TEAE ([2]; monotherapy 75 mg bid (n=7)): 0 n (%) | Hyponatraemia, any-grade TEAE ([2]; monotherapy 75 mg bid (n=7)): 1 (14.3) n (%) | Hyponatraemia, grade ≥3 TEAE ([2]; monotherapy 75 mg bid (n=7)): 0 n (%) | Malignant neoplasm progression, grade ≥3 TEAE ([2]; monotherapy 75 mg bid (n=7)): 0 n (%) | Nausea, any-grade TEAE ([2]; monotherapy 75 mg bid (n=7)): 3 (42.9) n (%) | Oedema peripheral, any-grade TEAE ([2]; monotherapy 75 mg bid (n=7)): 0 n (%) | Vomiting, any-grade TEAE ([2]; monotherapy 75 mg bid (n=7)): 3 (42.9) n (%) | ALT increased, any-grade TEAE ([2]; monotherapy 100 mg bid (n=85)): 4 (4.7) n (%) | AST increased, any-grade TEAE ([2]; monotherapy 100 mg bid (n=85)): 8 (9.4) n (%) | Abdominal pain, any-grade TEAE ([2]; monotherapy 100 mg bid (n=85)): 15 (17.6) n (%) | Abdominal pain, grade ≥3 TEAE ([2]; monotherapy 100 mg bid (n=85)): 5 (5.9) n (%) | Anaemia, any-grade TEAE ([2]; monotherapy 100 mg bid (n=85)): 11 (12.9) n (%) | Anaemia, grade ≥3 TEAE ([2]; monotherapy 100 mg bid (n=85)): 4 (4.7) n (%) | Any TEAE ([2]; monotherapy 100 mg bid (n=85)): 81 (95.3) n (%) | Any grade ≥3 TEAE ([2]; monotherapy 100 mg bid (n=85)): 40 (47.1) n (%) | Any irTEAE ([2]; monotherapy 100 mg bid (n=85)): 1 (1.2) n (%) | Constipation, any-grade TEAE ([2]; monotherapy 100 mg bid (n=85)): 18 (21.2) n (%) | Decreased appetite, any-grade TEAE ([2]; monotherapy 100 mg bid (n=85)): 17 (20.0) n (%) | Diarrhoea, any-grade TEAE ([2]; monotherapy 100 mg bid (n=85)): 5 (5.9) n (%) | Fatigue, any-grade TEAE ([2]; monotherapy 100 mg bid (n=85)): 23 (27.1) n (%) | Fatigue, grade ≥3 TEAE ([2]; monotherapy 100 mg bid (n=85)): 6 (7.1) n (%) | Hypoalbuminaemia, any-grade TEAE ([2]; monotherapy 100 mg bid (n=85)): 6 (7.1) n (%) | Hyponatraemia, any-grade TEAE ([2]; monotherapy 100 mg bid (n=85)): 5 (5.9) n (%) | Hyponatraemia, grade ≥3 TEAE ([2]; monotherapy 100 mg bid (n=85)): 2 (2.4) n (%) | Malignant neoplasm progression, grade ≥3 TEAE ([2]; monotherapy 100 mg bid (n=85)): 5 (5.9) n (%) | Nausea, any-grade TEAE ([2]; monotherapy 100 mg bid (n=85)): 18 (21.2) n (%) | Oedema peripheral, any-grade TEAE ([2]; monotherapy 100 mg bid (n=85)): 13 (15.3) n (%)
